Measurements from ChEMBL document CHEMBL2311436, “Synthesis of acylated glycoconjugates as templates to investigate in vitro biopharmaceutical properties” (Bioorg Med Chem Lett, 2013).

Key:
Liver microsomes [1] = assay: In vitro intrinsic clearance in human liver microsomes assessed per milligram; format: ADME, Microsome
How it was run: (§1)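 Compounds were incubated with human liver microsomes, and mass spectrometry monitored parent loss and the appearance of mono-, di- and tri-acylated and fully deacylated hydrolysis products.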

Plasma = assay: (§2) Degradation half life in human plasma; format: ADME, cell-free
How it was run: (§3)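 Compounds were incubated in human plasma at 37 °C, and ester hydrolysis was followed by mass spectrometry. Tri-, di- and mono-acylated intermediates and the fully deacylated product were tracked by their characteristic molecular weights.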

Liver microsomes [2] = assay: In vitro intrinsic clearance in human liver microsomes assessed per milligram of protein in presence of NADPH; format: ADME, Microsome; how it was run: as §1
Albumin = Albumin (Homo sapiens, UniProt P02768); assay: Binding affinity to human serum albumin by chromatographic HSA binding assay; format: ADME; conditions: isolated protein
Albumin, sequence (P02768 whole entry): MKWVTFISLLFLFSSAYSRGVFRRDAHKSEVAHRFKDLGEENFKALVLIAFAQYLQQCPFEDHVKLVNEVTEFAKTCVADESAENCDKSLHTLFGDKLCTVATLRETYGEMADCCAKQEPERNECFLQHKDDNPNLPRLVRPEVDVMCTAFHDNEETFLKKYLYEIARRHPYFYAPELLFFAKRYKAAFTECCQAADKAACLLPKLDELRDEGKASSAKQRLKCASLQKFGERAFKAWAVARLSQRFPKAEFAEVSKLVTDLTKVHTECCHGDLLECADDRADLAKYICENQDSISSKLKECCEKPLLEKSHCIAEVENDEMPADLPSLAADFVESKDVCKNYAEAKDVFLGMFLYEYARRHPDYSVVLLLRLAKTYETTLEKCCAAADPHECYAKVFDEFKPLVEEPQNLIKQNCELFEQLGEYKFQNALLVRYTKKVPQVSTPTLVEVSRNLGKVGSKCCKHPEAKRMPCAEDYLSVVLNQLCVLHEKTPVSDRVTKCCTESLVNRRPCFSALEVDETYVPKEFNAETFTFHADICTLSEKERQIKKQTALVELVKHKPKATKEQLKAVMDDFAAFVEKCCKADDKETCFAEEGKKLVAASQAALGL
How it was run: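 Protein binding was estimated from retention time on an immobilized human serum albumin (HSA) HPLC column, correlated against standard compounds with known protein binding values. This was used in place of equilibrium dialysis or ultrafiltration because the esters may deacylate under those conditions.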

[3] = as §2; format: ADME, cell-free; how it was run: as §3

Row | CLH (Liver microsomes [1]) | t1/2 (Plasma) | CLH (Liver microsomes [2]) | Activity (Albumin) [%] | half-life [3] [min] | SMILES
1 | 83 µL/min |  | 69 µL/min | 96 | 555 | CCCC(=O)OC[C@H]1O[C@@H](n2cc(-c3ccccc3)nn2)[C@H](OC(=O)CCC)[C@@H](OC(=O)CCC)[C@@H]1OC(=O)CCC
2 | 423 µL/min |  | 397 µL/min | 59 | 55 | CC(=O)OC[C@H]1O[C@@H](n2cc(-c3ccccc3)nn2)[C@H](OC(C)=O)[C@@H](OC(C)=O)[C@@H]1OC(C)=O
3 | < 7 µL/min | Stable | < 7 µL/min | 19 |  | OC[C@H]1O[C@@H](n2cc(-c3ccccc3)nn2)[C@H](O)[C@@H](O)[C@@H]1O

The next lines start with the molecule.

Row | SMILES | CLH (Liver microsomes [1]) | t1/2 (Plasma) | CLH (Liver microsomes [2]) | Activity (Albumin) [%] | half-life [3] [min]
4 | CC(C)CC(=O)OC[C@H]1O[C@@H](n2cc(-c3ccccc3)nn2)[C@H](OC(=O)CC(C)C)[C@@H](OC(=O)CC(C)C)[C@@H]1OC(=O)CC(C)C | < 7 µL/min | Stable | < 7 µL/min | < 99 | 
5 | CCCCC(=O)OC[C@H]1O[C@@H](n2cc(-c3ccccc3)nn2)[C@H](OC(=O)CCCC)[C@@H](OC(=O)CCCC)[C@@H]1OC(=O)CCCC | < 7 µL/min | Stable | < 7 µL/min | < 99 | 
6 | CCC(=O)OC[C@H]1O[C@@H](n2cc(-c3ccccc3)nn2)[C@H](OC(=O)CC)[C@@H](OC(=O)CC)[C@@H]1OC(=O)CC | ND(Unstable) |  | ND(Unstable) | 88 | 26
